In ChEMBL document CHEMBL4038284, “Synthesis of novel quinoline-based 4,5-dihydro-1H-pyrazoles as potential anticancer, antifungal, antibacterial and antiprotozoal agents” (Eur J Med Chem, 2017):
≈ marks a conversion by molar mass, not a printed value.

Legend:
Escherichia coli = experiment: Antibacterial activity against Escherichia coli ATCC 25922 after 24 hrs by resazurin dye based microdilution assay; type: functional; conditions: ATCC 25922, 24 h
In short: (§1)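 MIC taken as the lowest concentration giving visible inhibition and/or by resazurin (1 mg/mL). Gentamicin was the control. Run in duplicate, repeated at least three times.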

Cryptococcus neoformans [1] = experiment: Growth inhibition of Cryptococcus neoformans ATCC 32264 at 250 ug/ml incubated for 48 hrs under dark condition by broth microdilution method relative to control; type: functional; conditions: ATCC 32264, 48 h, read-out: GI
In short: (§2)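 CLSI M27-A3 broth microdilution in RPMI-1640, DMSO ≤1%. Inoculum 1-5 × 10^3 CFU/mL. Incubated 48 h at 30 °C, dark. % inhibition = 100 − (OD405 test − sterility control)/(OD405 growth control − sterility control), with growth and sterility control wells. Triplicate.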

Leishmania panamensis = experiment: Antileshmanial activity against EpiR/GFP fused Leishmania panamensis MHOM/CO/87/UA140 intracellular amastigotes infected in human […] cells after 72 hrs by flow cytometric method; type: functional, cell-based; conditions: MHOM/CO/87/UA140, 72 h
In short: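 PMA-treated U-937 cells (3 × 10^5 cells/mL) infected with stationary-phase GFP L. panamensis promastigotes (15:1), 3 h at 34 °C, then washed. After 24 h, compounds added at 50, 12.5, 3.125 and 0.78 µg/mL for 72 h at 37 °C. EC50 by Probit; triplicate, two experiments.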

Cryptococcus neoformans [2] = experiment: Growth inhibition of Cryptococcus neoformans ATCC 32264 at 62.5 ug/ml incubated for 48 hrs under dark condition by broth microdilution method relative to control; type: functional; conditions: ATCC 32264, 48 h, read-out: GI; in short: as §2
Cryptococcus neoformans [3] = experiment: Growth inhibition of Cryptococcus neoformans ATCC 32264 at 7.8 ug/ml incubated for 48 hrs under dark condition by broth microdilution method relative to control; type: functional; conditions: ATCC 32264, 48 h, read-out: GI; in short: as §2
Staphylococcus aureus [4] = experiment: Antibacterial activity against vancomycin-intermediate Staphylococcus aureus after 24 hrs by resazurin dye based microdilution assay; type: functional; in short: as §1
U-937 = experiment: Cytotoxicity against human U937 cells after 72 hrs by MTT assay; type: cell-based; conditions: u-937, 72 h
In short: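 Exponentially growing U-937 at 1 × 10^5 cells/mL in RPMI-1640 with 10% FBS were exposed to 200, 50, 12.5 and 3.125 µg/mL for 72 h at 37 °C, 5% CO2. MTT for 3 h, stopped with isopropanol/SDS, formazan read at 570 nm, blank-corrected. LC50 by Probit from % viability against untreated cells. Triplicate, at least two independent experiments.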

Staphylococcus aureus [5] = experiment: Antibacterial activity against methicillin-resistant Staphylococcus aureus ATCC 43300 after 24 hrs by resazurin dye based microdilution assay; type: functional; conditions: ATCC 43300, 24 h
In short: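 Broth microdilution in Mueller Hinton broth, inoculum 5 × 10^5 – 8 × 10^5. Compound stocks diluted in MHB with 5% DMSO and 0.1% Tween 80. Incubation 24 h at 35-37 °C. MIC is the lowest concentration with visible growth inhibition and/or by resazurin (1 mg/mL) read-out. Gentamicin as control. Run in duplicate, replicated at least three times.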

Candida albicans [6] = experiment: Growth inhibition of Candida albicans ATCC 10231 at 31.25 ug/ml incubated for 48 hrs under dark condition by broth microdilution method relative to control; type: functional; conditions: ATCC 10231, 48 h, read-out: GI; in short: as §2
Cryptococcus neoformans [7] = experiment: Growth inhibition of Cryptococcus neoformans ATCC 32264 at 15.62 ug/ml incubated for 48 hrs under dark condition by broth microdilution method relative to control; type: functional; conditions: ATCC 32264, 48 h, read-out: GI; in short: as §2
Klebsiella pneumoniae [8] = experiment: Antibacterial activity against ESBL positive Klebsiella pneumoniae ATCC 700603 after 24 hrs by resazurin dye based microdilution assay; type: functional; conditions: Klebsiella pneumoniae, 700603, 24 h; in short: as §1
Cryptococcus neoformans [9] = experiment: Growth inhibition of Cryptococcus neoformans ATCC 32264 at 125 ug/ml incubated for 48 hrs under dark condition by broth microdilution method relative to control; type: functional; conditions: ATCC 32264, 48 h, read-out: GI; in short: as §2
Neisseria gonorrhoeae = experiment: Antibacterial activity against beta lactamase positive Neisseria gonorrhoeae ATCC 31426 by oxidase test; type: functional
In short: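 Agar dilution MIC on GC agar with 1% isovitalex containing increasing compound concentrations. Plates inoculated with about 1×10^4 CFU (5 µL). MIC is the lowest concentration that inhibited growth, with growth confirmed by oxidase test. Run in duplicate, repeated at least three times.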

Trypanosoma cruzi = experiment: Antitrypanosomal activity against Trypanosoma cruzi Tulahuen intracellular amastigote harboring LacZ infected in human U937 cells after 72 hrs by CPRG/Nonidet reagent based spectrophotometric method; type: functional, cell-based; conditions: U-937, 72 h
In short: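 U-937 cells at 2.5 × 10^5 cells/mL in RPMI-1640 with 10% serum and 0.1 µg/mL PMA were infected with β-galactosidase-transfected Tulahuen epimastigotes at 5 parasites per cell. Infected cells were exposed to 50, 12.5, 3.125 and 0.78 µg/mL for 72 h. CPRG (100 uM) and 0.1% Nonidet P-40 were added for 3 h, read at 570 nm. EC50 by Probit. Triplicate, at least two experiments; benznidazole as reference.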

Candida albicans [10] = experiment: Growth inhibition of Candida albicans ATCC 10231 at 250 ug/ml incubated for 48 hrs under dark condition by broth microdilution method relative to control; type: functional; conditions: ATCC 10231, 48 h, read-out: GI; in short: as §2
Pseudomonas aeruginosa = experiment: Antibacterial activity against Pseudomonas aeruginosa ATCC 27853 after 24 hrs by resazurin dye based microdilution assay; type: functional; conditions: ATCC 27853, 24 h; in short: as §1
Candida albicans [11] = experiment: Growth inhibition of Candida albicans ATCC 10231 at 15.62 ug/ml incubated for 48 hrs under dark condition by broth microdilution method relative to control; type: functional; conditions: ATCC 10231, 48 h, read-out: GI; in short: as §2
Candida albicans [12] = experiment: Growth inhibition of Candida albicans ATCC 10231 at 3.4 ug/ml incubated for 48 hrs under dark condition by broth microdilution method relative to control; type: functional; conditions: ATCC 10231, 48 h, read-out: GI
Candida albicans [13] = experiment: Antifungal activity against Candida albicans ATCC 10231 incubated for 48 hrs under dark condition by broth microdilution method; type: functional; conditions: ATCC 10231, 48 h
In short: (§3)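 CLSI M27-A3 broth microdilution in RPMI-1640, DMSO ≤1%, compounds at 250-0.98 µg/mL final. Inoculum 1-5 × 10^3 CFU/mL. Incubated 48 h at 30 °C in a moist dark chamber, read at OD405. MIC80 and MIC50 taken from % inhibition dose-response curves (mean ± SEM, triplicate). Amphotericin B was the positive control.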

Staphylococcus aureus [14] = experiment: Antibacterial activity against methicillin-sensitive Staphylococcus aureus ATCC 25923 after 24 hrs by resazurin dye based microdilution assay; type: functional; conditions: ATCC 25923, 24 h; in short: as §1
Cryptococcus neoformans [15] = experiment: Growth inhibition of Cryptococcus neoformans ATCC 32264 at 3.4 ug/ml incubated for 48 hrs under dark condition by broth microdilution method relative to control; type: functional; conditions: ATCC 32264, 48 h, read-out: GI
Candida albicans [16] = experiment: Growth inhibition of Candida albicans ATCC 10231 at 125 ug/ml incubated for 48 hrs under dark condition by broth microdilution method relative to control; type: functional; conditions: ATCC 10231, 48 h, read-out: GI; in short: as §2
Cryptococcus neoformans [17] = experiment: Antifungal activity against Cryptococcus neoformans ATCC 32264 incubated for 48 hrs under dark condition by broth microdilution method; type: functional; conditions: ATCC 32264, 48 h; in short: as §3
Cryptococcus neoformans [18] = experiment: Growth inhibition of Cryptococcus neoformans ATCC 32264 at 31.25 ug/ml incubated for 48 hrs under dark condition by broth microdilution method relative to control; type: functional; conditions: ATCC 32264, 48 h, read-out: GI; in short: as §2
Candida albicans [19] = experiment: Growth inhibition of Candida albicans ATCC 10231 at 7.8 ug/ml incubated for 48 hrs under dark condition by broth microdilution method relative to control; type: functional; conditions: ATCC 10231, 48 h, read-out: GI; in short: as §2
Klebsiella pneumoniae [20] = experiment: Antibacterial activity against carbapenemase positive Klebsiella pneumoniae BAA 1705 after 24 hrs by resazurin dye based microdilution assay; type: functional; conditions: BAA 1705, 24 h; in short: as §1
Plasmodium falciparum = experiment: Antiplasmodial activity against chloroquine-sensitive Plasmodium falciparum 3D7 assessed as reduction in parasitic LDH activity after 48 hrs by Malstat reagent based […] method; type: functional; conditions: 3D7, 48 h
In short: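 Unsynchronized P. falciparum 3D7 at 0.5% parasitemia and 1% hematocrit in RPMI with 3% Albumax II. Exposed to 100, 25, 6.25 and 1.56 µg/mL for 48 h at 37 °C under 90% N2/5% CO2/5% O2. After three freeze-thaw cycles, LDH measured with Malstat and NBT/PES, 1 h in the dark, read at 650 nm. IC50 by Probit; triplicate, ≥2 experiments.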

Candida albicans [21] = experiment: Growth inhibition of Candida albicans ATCC 10231 at 62.5 ug/ml incubated for 48 hrs under dark condition by broth microdilution method relative to control; type: functional; conditions: ATCC 10231, 48 h, read-out: GI; in short: as §2

For COc1ccc(C2=NN(C(C)=O)C(c3cccc(Nc4ccnc5cc(Cl)ccc45)c3)C2)cc1 (stereo not given), the MIC (Escherichia coli) was over 1000 µg/mL, the inhibition of growth at 250 µg/mL (Cryptococcus neoformans [1]) was 72.2% and the EC50 (Leishmania panamensis) was 2.98 µg/mL (≈ 6.33 µM). For the same molecule, the inhibition of growth at 62.5 µg/mL (Cryptococcus neoformans [2]) was 22.4%, the inhibition of growth at 7.8 µg/mL (Cryptococcus neoformans [3]) was 7.99% and the MIC (Staphylococcus aureus [4]) was over 1000 µg/mL. The LC50 (U-937) was 4.9 µg/mL (≈ 10.4 µM), the MIC (Staphylococcus aureus [5]) was over 1000 µg/mL and the inhibition of growth at 31.25 µg/mL (Candida albicans [6]) was 16.9%. The inhibition of growth at 15.62 µg/mL (Cryptococcus neoformans [7]) was 13.9%, the MIC (Klebsiella pneumoniae [8]) was over 1000 µg/mL and the inhibition of growth at 125 µg/mL (Cryptococcus neoformans [9]) was 45%. The MIC (Neisseria gonorrhoeae) was over 1000 µg/mL, the EC50 (Trypanosoma cruzi) was 3.44 µg/mL (≈ 7.3 µM) and the inhibition of growth at 250 µg/mL (Candida albicans [10]) was 37.5%. It also gave an MIC (Pseudomonas aeruginosa) of over 1000 µg/mL, an inhibition of growth at 15.62 µg/mL (Candida albicans [11]) of 14.2% and an inhibition of growth at 3.4 µg/mL (Candida albicans [12]) of 6.14%. It also gave an MIC50 (Candida albicans [13]) of at least 250 µg/mL, an MIC80 (Candida albicans [13]) of at least 250 µg/mL and an MIC (Staphylococcus aureus [14]) of over 1000 µg/mL. The inhibition of growth at 3.4 µg/mL (Cryptococcus neoformans [15]) was 4.82%, the inhibition of growth at 125 µg/mL (Candida albicans [16]) was 33.4% and the MIC50 (Cryptococcus neoformans [17]) was 250 µg/mL (≈ 531 µM). The MIC80 (Cryptococcus neoformans [17]) was at least 250 µg/mL, the inhibition of growth at 31.25 µg/mL (Cryptococcus neoformans [18]) was 20.2% and the inhibition of growth at 7.8 µg/mL (Candida albicans [19]) was 7.64%. It also gave an MIC (Klebsiella pneumoniae [20]) of over 1000 µg/mL, an EC50 (Plasmodium falciparum) of 13.8 µg/mL (≈ 29.3 µM) and an inhibition of growth at 62.5 µg/mL (Candida albicans [21]) of 20.4%.
